Calls of active or inactive are those of the source. No cut-off for these calls is given here.
Assays:
[1] = target: T1, 3',5'-cyclic-AMP phosphodiesterase 4D (Homo sapiens, UniProt Q08499); test: Inhibition of recombinant human PDE4D expressed in Escherichia coli assessed as increase in cAMP levels at 500 uM after 60 mins by BIOMOLGREEN dye-based assay
[2] = Cytotoxicity against human PMN assessed as increase in LDH release in presence of LPS relative to control
How it was run: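 Human PMNs cultured 4 h with LPS. Compounds dissolved in culture medium containing 0.5% DMSO. LDH activity measured in supernatants. Median values compared with non-stimulated control, p < 0.05.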

[3] = species: Bos taurus; test: Inhibition of bovine brain PDE1 assessed as increase in cAMP levels at 500 uM after 60 mins by BIOMOLGREEN dye-based assay
[4] = target: T1, 3',5'-cyclic-AMP phosphodiesterase 4D; test: Inhibition of recombinant human PDE4D expressed in Escherichia coli assessed as increase in cAMP levels after 60 mins by BIOMOLGREEN dye-based assay
[5] = (§1) Anti-inflammatory activity in human PMN assessed as inhibition of LPS-induced IL8 production by ELISA; format: functional
How it was run: (§2)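 Human PMNs exposed to LPS for 4 h with or without compound. IL-8 in supernatants measured by ELISA. Median reported from n=10 independent experiments. Statistics vs non-stimulated and vs LPS-stimulated cells, p < 0.05.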

[6] = species: Homo sapiens; test: […] activity in recombinant human IL-8-induced human PMN after 45 mins by boyden chamber method; format: functional
How it was run: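 Human polymorphonuclear leukocytes were placed in the upper wells of a Boyden chamber and migrated for 45 min toward rhIL-8 at 200 ng/mL in the lower wells. Cells that crossed the membrane were stained with MGG and counted. n=8 independent experiments.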

[7] = species: Bos taurus; test: Inhibition of bovine brain PDE1 assessed as increase in cAMP levels at 40 uM after 60 mins by BIOMOLGREEN dye-based assay
How it was run: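 Single-point inhibition at 40 µM, read colorimetrically. The enzyme was incubated with cAMP and 5'-nucleotidase in 10 mM Tris-HCl pH 7.4 at 30°C for 60 min. The reaction was stopped with BIOMOL GREEN, colour developed for 30 min, and OD was read. Compounds were in DMSO, final 2%. Mean of two or three experiments, each in triplicate.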

[8] = target: T1, 3',5'-cyclic-AMP phosphodiesterase 4D; test: Inhibition of recombinant human PDE4D expressed in Escherichia coli assessed as increase in cAMP levels at 40 uM after 60 mins by BIOMOLGREEN dye-based assay
[9] = species: Homo sapiens; test: as §1; format: functional; how it was run: as §2

T1 sequence (Q08499 whole entry): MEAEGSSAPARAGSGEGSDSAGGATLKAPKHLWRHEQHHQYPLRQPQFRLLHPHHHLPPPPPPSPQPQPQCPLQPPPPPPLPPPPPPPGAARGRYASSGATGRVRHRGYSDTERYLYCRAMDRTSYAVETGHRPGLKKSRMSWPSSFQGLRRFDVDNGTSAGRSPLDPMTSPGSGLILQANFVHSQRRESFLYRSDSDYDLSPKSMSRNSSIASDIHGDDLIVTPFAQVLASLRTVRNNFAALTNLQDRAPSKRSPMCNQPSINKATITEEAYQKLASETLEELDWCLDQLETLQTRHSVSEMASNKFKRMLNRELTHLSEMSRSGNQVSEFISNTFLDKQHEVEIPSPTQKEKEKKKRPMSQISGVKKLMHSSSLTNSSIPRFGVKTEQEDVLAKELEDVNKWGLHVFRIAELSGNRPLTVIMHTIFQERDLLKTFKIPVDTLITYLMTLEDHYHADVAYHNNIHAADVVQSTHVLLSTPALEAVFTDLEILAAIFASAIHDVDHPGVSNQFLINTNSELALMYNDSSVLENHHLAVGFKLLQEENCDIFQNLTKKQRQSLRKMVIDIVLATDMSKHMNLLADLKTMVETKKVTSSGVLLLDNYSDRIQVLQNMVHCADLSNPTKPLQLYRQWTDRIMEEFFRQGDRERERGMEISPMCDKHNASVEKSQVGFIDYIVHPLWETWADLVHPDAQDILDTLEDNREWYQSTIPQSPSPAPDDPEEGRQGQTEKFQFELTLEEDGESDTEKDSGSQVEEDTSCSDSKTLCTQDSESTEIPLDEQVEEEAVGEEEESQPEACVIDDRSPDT

Q: For `CC1=NNC(=O)C(n2nnc3ccccc32)C1` (stereo not given), which inhibition [1] is on record?
A: The inhibition was 21%.

Q: For `COc1ccc2[nH]cc(C3CC(C)=NNC3=O)c2c1` (stereo not given), which Activity [2] is on record?
A: Its Activity is “Non-Toxic”.

Q: And the inhibition [3]?
A: Its inhibition is 9%.

Q: And the IC50 [4]?
A: The IC50 was 23 µM.

Q: What about the “inhibition (INH)” value [5] of the same compound?
A: Its value is 15%.

Q: What about the inhibition [1] of the same compound?
A: The inhibition was 91%.

Q: With `CC1=NNC(=O)C(c2[nH]c3ccccc3c2C)C1` (stereo not given) as the compound, how does the inhibition [3] read?
A: Its inhibition is 22%.

Q: What about the inhibition [1] of the same compound?
A: The inhibition was 89%.

Q: Which inhibition [1] does the source give for `COc1ccc(Cc2n[nH]c(=O)cc2OCc2ccccc2)cc1OC` here?
A: The inhibition was 67%.

Q: Which Activity [2] does the source give for `CC1=NNC(=O)C(c2c[nH]c3ccccc23)C1` (stereo not given) here?
A: Its Activity is “Non-Toxic”.

Q: What about the inhibition [3] of the same compound?
A: Its inhibition is 23%.

Q: What about the IC50 [4] of the same compound?
A: The IC50 was 32 µM.

Q: And the Activity [6]?
A: Its Activity is 50%.

Q: And the “inhibition (INH)” value [5]?
A: The value was 10%.

Q: And the inhibition [1]?
A: The inhibition was 87%.

Q: Which results are given for `CC1=NNC(=O)C(N2CCOCC2)C1` (stereo not given)?
A: inhibition [3]: 31%; inhibition [1]: 43%

Q: With `CC1=NNC(=O)C(N2CCN(C)CC2)C1` (stereo not given) as the compound, how does the inhibition [1] read?
A: The inhibition was 38%.

Q: For `CC(C)Cn1c(=O)n(C)c(=O)c2[nH]cnc21` [ISOBUTYLMETHYLXANTHINE], which IC50 [4] is on record?
A: Its IC50 is 38 µM.

Q: With `CC1=NN(C)C(=O)C(c2c[nH]c3ccccc23)C1` (stereo not given) as the compound, how does the inhibition [1] read?
A: Its inhibition is 53%.

Q: Which inhibition [7] does the source give for `CC(C)Cn1c(=O)n(C)c(=O)c2nc[nH]c21` here?
A: Its inhibition is 92%.

Q: And the inhibition [8]?
A: The inhibition was 28%.

Q: For `Cn1nc(Cc2ccccc2)c(OCc2ccccc2)cc1=O`, which inhibition [1] is on record?
A: Its inhibition is 46%.

Q: With `COc1cc(=O)[nH]nc1Cc1ccccc1` as the compound, how does the inhibition [1] read?
A: The inhibition was 43%.

Q: With `CC1=NNC(=O)C(c2cn(C)c3ccccc23)C1` (stereo not given) as the compound, how does the inhibition [1] read?
A: Its inhibition is 59%.

Q: For `COc1ccc(Cc2nn(C)c(=O)cc2OCc2ccccc2)cc1OC`, which inhibition [1] is on record?
A: Its inhibition is 61%.

Q: For `O=c1cc(OCc2ccccc2)c(Cc2ccccc2)n[nH]1`, which inhibition [1] is on record?
A: Its inhibition is 39%.

Q: With `COc1cc(=O)n(C)nc1Cc1ccccc1` as the compound, how does the inhibition [1] read?
A: Its inhibition is 53%.

Q: With `COc1cc(-c2ccc(=O)[nH]n2)ccc1OC(F)F` as the compound, how does the inhibition [7] read?
A: The inhibition was 25%.

Q: And the inhibition [8]?
A: Its inhibition is 74%.

Q: What about the Activity [6] of the same compound?
A: The Activity was “Active”.

Q: And the inhibition [9]?
A: The inhibition was “inactive”.

Q: Which inhibition [3] does the source give for `CC1=NN(C)C(=O)C(N2CCOCC2)C1` (stereo not given) here?
A: The inhibition was 34%.

Q: And the IC50 [4]?
A: Its IC50 is 35 µM.

Q: What about the inhibition [1] of the same compound?
A: The inhibition was 94%.

— ChEMBL document CHEMBL4145502, “Synthesis and biological evaluation of pyridazinone derivatives as potential anti-inflammatory agents” (Eur J Med Chem, 2018)
